Test results taken from ChEMBL document CHEMBL1132327, “Improved in vivo stability of actinium-225 macrocyclic complexes” (J Med Chem, 1999).

Columns and labels:
Conditions in all cases: in vivo
[1] = species on record: Mus musculus; experiment: Biodistribution of [225Ac]-labeled compound in normal mice spleen after 4 hr; format: ADME, organism-based
[2] = species on record: Mus musculus; experiment: Biodistribution of [225Ac]-labeled compound in normal mice kidney after 24 hr; format: ADME, organism-based
[3] = species on record: Mus musculus; experiment: Biodistribution of [225Ac]-labeled compound in normal mice heart after 4 hr; format: ADME, organism-based
[4] = species on record: Mus musculus; experiment: Biodistribution of [225Ac]-labeled compound in normal mice bone after 1 hr; format: ADME, organism-based, Bone element
[5] = species on record: Mus musculus; experiment: Biodistribution of [225Ac]-labeled compound in normal mice spleen after 120 hr; format: ADME, organism-based
[6] = species on record: Mus musculus; experiment: Biodistribution of [225Ac]-labeled compound in normal mice spleen after 24 hr; format: ADME, organism-based
[7] = species on record: Mus musculus; experiment: Biodistribution of [225Ac]-labeled compound in normal mice bone after 4 hr; format: ADME, organism-based, Bone element
[8] = species on record: Mus musculus; experiment: Biodistribution of [225Ac]-labeled compound in normal mice heart after 1 hr; format: ADME, organism-based
[9] = species on record: Mus musculus; experiment: Biodistribution of [225Ac]-labeled compound in normal mice liver after 120 hr; format: ADME, organism-based
[10] = species on record: Mus musculus; experiment: Biodistribution of [225Ac]-labeled compound in normal mice spleen after 1 hr; format: ADME, organism-based
[11] = species on record: Mus musculus; experiment: Biodistribution of [225Ac]-labeled compound in normal mice liver after 1 hr; format: ADME, organism-based
[12] = species on record: Mus musculus; experiment: Biodistribution of [225Ac]-labeled compound in normal mice heart after 24 hr; format: ADME, organism-based
[13] = species on record: Mus musculus; experiment: Biodistribution of [225Ac]-labeled compound in normal mice liver after 4 hr; format: ADME, organism-based
[14] = species on record: Mus musculus; experiment: (§1) Biodistribution of [225Ac]-labeled compound in normal mice kidney after 120 hr; format: ADME, organism-based
In short: (§2)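 Normal female BALB/c mice received 2.5 µCi of 225Ac complex in 200 µL MES buffer (pH 6.2) by tail-vein injection. All complexes except Ac-acetate were Chelex-purified (0.1 M NH4OAc, pH 5.0) beforehand. Three to five animals were killed per time point. Tissues were weighed and counted for 225Ac 4 h later to allow nuclear equilibration, against external standards from the dose dilutions. Results are expressed as %ID/g.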

[15] = species on record: Mus musculus; experiment: Biodistribution of [225Ac]-labeled compound in normal mice kidney after 4 hr; format: ADME, organism-based; in short: as §2
[16] = species on record: Mus musculus; experiment: Biodistribution of [225Ac]-labeled compound in normal mice blood after 1 hr; format: ADME, organism-based
[17] = species on record: Mus musculus; experiment: Biodistribution of [225Ac]-labeled compound in normal mice bone after 24 hr; format: ADME, organism-based, Bone element
[18] = species on record: Mus musculus; experiment: Biodistribution of [225Ac]-labeled compound in normal mice bone after 120 hr; format: ADME, organism-based, Bone element
[19] = species on record: Mus musculus; experiment: Biodistribution of [225Ac]-labeled compound in normal mice heart after 120 hr; format: ADME, organism-based
[20] = species on record: Mus musculus; experiment: Biodistribution of [225Ac]-labeled compound in normal mice liver after 24 hr; format: ADME, organism-based
[21] = species on record: Mus musculus; experiment: Biodistribution of [225Ac]-labeled compound in normal mice kidney after 1 hr; format: ADME, organism-based
[22] = species on record: Mus musculus; experiment: Biodistribution of [225Ac]-labeled compound in normal mice blood after 4 hr; format: ADME, organism-based
[23] = species on record: Mus musculus; experiment: Biodistribution of [225Ac]-labeled compound in normal mice blood after 120 hr; format: ADME, organism-based
[24] = species on record: Mus musculus; experiment: Biodistribution of [225Ac]-labeled compound in normal mice blood after 24 hr; format: ADME, organism-based
[25] = species on record: Mus musculus; experiment: as §1; format: ADME, organism-based; remark: listed apart in the source

| Compound | ID/g [1] [%] | ID/g [2] [%] | ID/g [3] [%] | ID/g [4] [%] | ID/g [5] [%] | ID/g [6] [%] | ID/g [7] [%] | ID/g [8] [%] | ID/g [9] [%] | ID/g [10] [%] | ID/g [11] [%] | ID/g [12] [%] | ID/g [13] [%] | ID/g [15] [%] | ID/g [16] [%] | ID/g [17] [%] | ID/g [18] [%] | ID/g [19] [%] | ID/g [20] [%] | ID/g [21] [%] | also measured |
| --- | --- | --- | --- | --- | --- | --- | --- | --- | --- | --- | --- | --- | --- | --- | --- | --- | --- | --- | --- | --- | --- |
| O=C(O)CN(CC(=O)O)[C@H](Cc1ccc([N+](=O)[O-])cc1)CN(CC(=O)O)[C@@H]1CCCC[C@H]1N(CC(=O)O)CC(=O)O | 0.4 | 1.71 | 1.51 | 4.34 | 5.41 | 0.63 | 4.44 | 1.99 | 23.9 | 0.71 | 8.85 | 0.43 | 12.9 | 3.36 | 0.86 | 4.65 | 4.18 | 0.6 | 12.8 | 4.55 | ID/g [14]: 1.51%; ID/g [22]: < 0.01%; ID/g [23]: < 0.01%; ID/g [24]: < 0.01% |
| O=C(O)CN1CCN(CC(=O)O)CCN(CC(=O)O)CCN(CC(=O)O)CCN(CC(=O)O)CC1 | 0.59 | 1.64 | 2.34 | 1.75 | 1.63 | 0.8 | 1.6 | 2.65 | 22.3 | 0.83 | 12 | 0.68 | 16.4 | 3.47 | 1.33 | 1.51 | 1.6 | 0.39 | 14.7 | 5.6 | ID/g [14]: 1.28%; ID/g [22]: < 0.01%; ID/g [23]: < 0.01%; ID/g [24]: < 0.01% |
| O=C(O)CN1CCN(CC(=O)O)CCN(CC(=O)O)CCN(CC(=O)O)CCN(CC(=O)O)CCN(CC(=O)O)CC1 | 0.027 | 0.43 | 0.032 | 0.06 | 0.03 | 0.03 | 0.025 | 0.06 | 0.26 | 0.05 | 0.17 | < 0.01 | 0.23 | 0.71 | 0.03 | < 0.01 | 0.02 | 0.03 | 0.19 | 0.72 | ID/g [25]: 0.25%; ID/g [22]: < 0.01%; ID/g [23]: < 0.01%; ID/g [24]: < 0.01% |
| O=C(O)CN1CCN(CC(=O)O)CCN(CC(=O)O)C(Cc2ccc([N+](=O)[O-])cc2)CN(CC(=O)O)CC1 (stereo unspecified) | 0.04 | 0.48 | 0.12 | 1.54 | 0.03 | 0.03 | 1.76 | 0.16 | 3.29 | 0.06 | 1.15 | 0.04 | 2.04 | 0.8 | 0.24 | 0.98 | 2.87 | 0.11 | 1.29 | 1.23 | ID/g [25]: 0.27%; ID/g [22]: < 0.01%; ID/g [23]: < 0.01%; ID/g [24]: < 0.01% |
